Paper PMC5388449 (Journal of electroanalytical chemistry (Lausanne, …, 2016)
Read-outs that look alike come from different tables or passages of the source.

Experiments:
peanut agglutinin (PNA) = target: T1, peanut agglutinin (PNA) (Arachis hypogaea, UniProt P02872); test: EIS negative control: PNA exposed to SAMs of thiolated mannosides on gold wire; assay type: binding; details: single-component SAM of Man-C8-SH on gold wire, 0.5 μM PNA
T1 sequence (P02872 24-273): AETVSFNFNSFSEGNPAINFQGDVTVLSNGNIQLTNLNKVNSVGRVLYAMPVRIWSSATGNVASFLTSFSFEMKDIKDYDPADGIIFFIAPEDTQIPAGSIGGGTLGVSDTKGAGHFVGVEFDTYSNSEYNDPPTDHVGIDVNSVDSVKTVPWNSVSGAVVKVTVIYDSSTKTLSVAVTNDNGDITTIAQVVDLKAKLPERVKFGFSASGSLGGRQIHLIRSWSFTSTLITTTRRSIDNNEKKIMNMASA
Summary of the method: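 Gold wires cleaned in nitric acid, then 0.5 M NaBH4 for 17 h. SAMs formed from thiolated mannoside, alone or with TEG-SH (1.0 mM total in methanol), 17 h at room temperature. Lectin in 10 mM Tris pH 7.4 with 0.1 M NaCl, 1 mM CaCl2, 1 mM MnCl2; 1 h at room temperature, then rinsed. EIS run at 5.0 mm exposed wire in 5 mM 1:1 ferri/ferrocyanide in 10 mM Tris pH 7.4, 100 kHz–1 Hz, 0.22 V vs Ag/AgCl. Rct obtained by Randles-circuit fit of Nyquist plots.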

Concanavalin A (Con A) = Concanavalin A (Con A) (Canavalia ensiformis, UniProt P02866); test: biochemical; assay type: binding, Canavalia ensiformis (Jack Bean); details: for ΔRct (Rct after Con A immobilization – Rct before): single-component SAM on gold wire
Con A [1] = details: SPR, cited from earlier work
Con A [2] = details: QCM, cited from earlier work
Con A [3] = details: ITC, in solution; cited from earlier work
Con A [4] = details: ITC, depending on ligand density on nanoparticles surface; cited from earlier work

Molecule | Kd (Concanavalin A (Con A)) | Hill coefficient (Concanavalin A (Con A)) | LOD (Concanavalin A (Con A)) | also measured
OC[C@H]1O[C@H](OCCCCCCCCS)[C@@H](O)[C@@H](O)[C@@H]1O [A, 8-mercaptooctyl α-D-mannopyranoside] | 0.07 ± 0.019 µM |  |  | increase in Rct value (peanut agglutinin (PNA)): negligible increase; ΔRct (Concanavalin A (Con A); mixed SAM 1:4 Man-C8-SH/TEG-SH on gold wire, 0.5 μM Con A, 1 h): 495 ± 15 Ω; ΔRct (Rct after Con A immobilization – Rct before) (Concanavalin A (Con A); 0.5 μM Con A, 1 h): 299 ± 51 Ω
OC[C@H]1O[C@H](O[C@@H]2[C@H](O)[C@@H](OCCCCCCCCS)O[C@H](CO)[C@H]2O)[C@@H](O)[C@@H](O)[C@@H]1O [B, 8-Mercaptooctyl 3-O-(α-D-mannopyranosyl)-α-D-mannopyranoside] | 0.075 ± 0.02 µM |  |  | 
OC[C@H]1O[C@H](OC[C@H]2O[C@H](OCCCCCCCCS)[C@@H](O)[C@@H](O)[C@@H]2O)[C@@H](O)[C@@H](O)[C@@H]1O [C, 8-Mercaptooctyl 6-O-(α-D-mannopyranosyl)-α-D-mannopyranoside] | 0.014 ± 0.004 µM | 0.73 ± 0.17 | 6 nM | 
OC[C@H]1O[C@H](OC[C@H]2O[C@H](OCCCCCCCCS)[C@@H](O)[C@@H](O[C@H]3O[C@H](CO)[C@@H](O)[C@H](O)[C@@H]3O)[C@@H]2O)[C@@H](O)[C@@H](O)[C@@H]1O [D, 8-Mercaptooctyl 3,6-di-O-(α-D-mannopyranosyl)-α-D-mannopyranoside] | 0.03 ± 0.005 µM | 0.55 ± 0.05 | 13 nM | 
OC[C@H]1O[C@H](OC[C@H]2O[C@H](OCCCCCCCCS)[C@@H](O)[C@@H](O)[C@@H]2O[C@H]2O[C@H](CO)[C@@H](O)[C@H](O)[C@@H]2O)[C@@H](O)[C@@H](O)[C@@H]1O [E, 8-Mercaptooctyl 4,6-di-O-(α-D-mannopyranosyl)-α-D-mannopyranoside] | 0.081 ± 0.031 µM | 0.50 ± 0.06 | 11 nM | 
OCCOCCOCCS [TEG-SH, 8-mercapto-3,6-dioxaoctanol, reference compound] |  |  |  | ΔRct (Rct after Con A immobilization – Rct before) (Concanavalin A (Con A); 0.5 μM Con A, 1 h): 63 ± 13 Ω
OC[C@H]1OC(O)[C@@H](O)[C@@H](O)[C@@H]1O (stereo partly shown) [mannose] |  |  |  | Kd (Con A [1]; mannose functionalized on a gold surface, multivalent interactions): 0.078 µM; Kd (Con A [1]; mannose–Con A interaction): 0.135 to 0.4 µM; Kd (Con A [2]; 1:2 binding of Con A to mannose): 0.071 µM; Kd (Con A [2]; mannose–Con A interaction): 0.25 to 0.4 µM
CO[C@H]1O[C@H](CO)[C@@H](O)[C@H](O)[C@@H]1O [methyl α-D-mannopyranoside] |  |  |  | Ka (Con A [3]): 0.82 × 10^4; Kd (Con A [3]): 122 µM
dimannose |  |  |  | Kd (Con A [4]): 0.035 to 0.175 µM
